Source: ChEMBL document CHEMBL3351960, “Lumazine peptides penilumamides B-D and the cyclic pentapeptide asperpeptide A from a gorgonian-derived Aspergillus sp. fungus” (2014)
Converted amounts (≈) assume the structure as drawn. The source made the active and inactive calls. The rule behind the calls is not given here. *1 amine or outer side, *2 acyl side, *3 side chain or, on linkers, in order; H or OH if unused. Where a SMILES comes first, the peptide text is derived from it. [ ]: non-standard residue; d: D form. X1 = O=C(c1cc(O)ccc1N[*:1])[*:2]

Tests used:
A549 = assay: Cytotoxicity against human A549 cells by SRB assay; format: functional, cell-based
Summary of the method: (§1)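 A549 lung carcinoma, HCT-116 colorectal cancer and HeLa cervical carcinoma cells were scored by sulforhodamine B assay, with adriamycin as positive control.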

K562 = assay: Cytotoxicity against human K562 cells by MTT assay; format: functional, cell-based
Summary of the method: (§2)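 K562 erythroleukemia and HL-60 promyelocytic leukemia cells were scored by MTT method, with adriamycin as positive control.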

HL-60 = assay: Cytotoxicity against human HL60 cells by MTT assay; format: functional, cell-based; summary of the method: as §2
HCT-116 = assay: Cytotoxicity against human HCT116 cells by SRB assay; format: functional, cell-based; summary of the method: as §1
HeLa = assay: Cytotoxicity against human HeLa cells by SRB assay; format: functional, cell-based; summary of the method: as §1
Bacillus cereus = assay: Antibacterial activity against Bacillus cereus; format: functional
Summary of the method: (§3)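 Run by a previously published antibacterial method against a 10-strain panel, with ciprofloxacin as positive control.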

Salmonella enterica = assay: Antibacterial activity against Salmonella enterica; format: functional, organism-based; summary of the method: as §3
Kocuria rhizophila = assay: Antibacterial activity against Kocuria rhizophila; format: functional, organism-based; summary of the method: as §3
[1] = test system: Staphylococcus epidermidis; assay: Antibacterial activity against Staphylococcus epidermidis; format: functional; summary of the method: as §3
Staphylococcus aureus = assay: Antibacterial activity against Staphylococcus aureus; format: functional, organism-based; summary of the method: as §3
Nocardia brasiliensis = assay: Antibacterial activity against Nocardia brasiliensis; format: functional, organism-based; summary of the method: as §3
Escherichia coli = assay: Antibacterial activity against Escherichia coli; format: functional, organism-based; summary of the method: as §3
Vibrio parahaemolyticus = assay: Antibacterial activity against Vibrio parahaemolyticus; format: functional, organism-based; summary of the method: as §3
Pseudomonas aeruginosa = assay: Antibacterial activity against Pseudomonas aeruginosa; format: functional, organism-based; summary of the method: as §3
Pseudomonas putida = assay: Antibacterial activity against Pseudomonas putida; format: functional, organism-based; summary of the method: as §3
[2] = test system: Respiratory syncytial virus; assay: Antiviral activity against respiratory syncytial virus; format: functional, organism-based
Summary of the method: (§4)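 Tested against RSV and HSV-1 by established procedures, with ribavirin as positive control.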

Human alphaherpesvirus 1 = assay: Antiviral activity against HSV1; format: functional, organism-based; summary of the method: as §4
Acetylcholinesterase = assay: Inhibition of AChE (unknown origin) by Ellman's method; settings: Homo sapiens

Compound	Activity (A549)	Activity (K562)	Activity (HL-60)	Activity (HCT-116)	Activity (HeLa)	Activity (Bacillus cereus)	Activity (Salmonella enterica)	Activity (Kocuria rhizophila)	Activity [1]	Activity (Staphylococcus aureus)	Activity (Nocardia brasiliensis)	Activity (Escherichia coli)	Activity (Vibrio parahaemolyticus)	Activity (Pseudomonas aeruginosa)	Activity (Pseudomonas putida)	Activity [2]	Activity (Human alphaherpesvirus 1)	inhibition (Acetylcholinesterase)	MIC (Bacillus cereus) [µM]	MIC [1] [µM]
COC(=O)c1ccccc1NC(=O)[C@H](CCS(C)(=O)=O)NC(=O)c1cnc2c(n1)c(=O)n(C)c(=O)n2C	inactive	inactive	inactive	inactive	inactive	inactive	inactive	inactive	inactive	inactive	inactive	inactive	inactive	inactive	inactive	inactive	inactive	inactive		
COC(=O)c1ccccc1NC(=O)[C@H](CC[S+](C)[O-])NC(=O)c1cnc2c(n1)c(=O)n(C)c(=O)n2C (some centres undefined)	inactive	inactive	inactive	inactive	inactive	inactive	inactive	inactive	inactive	inactive	inactive	inactive	inactive	inactive	inactive	inactive	inactive	inactive		
C[C@H](NC(=O)c1cnc2c(n1)c(=O)n(C)c(=O)n2C)C(=O)Nc1ccccc1C(N)=O	inactive	inactive	inactive	inactive	inactive	inactive	inactive	inactive	inactive	inactive	inactive	inactive	inactive	inactive	inactive	inactive	inactive	inactive		
COC(=O)c1ccccc1NC(=O)[C@H](CCSC)NC(=O)c1cnc2c(n1)c(=O)n(C)c(=O)n2C	inactive	inactive	inactive	inactive	inactive	inactive	inactive	inactive	inactive	inactive	inactive	inactive	inactive	inactive	inactive	inactive	inactive	inactive		
C[C@@H]1NC(=O)[C@H](Cc2ccc(O)cc2)NC(=O)c2cc(O)ccc2NC(=O)[C@@H]2CCCN2C(=O)[C@H](C)NC1=O (cyclo(AAP[X1]Y))																			12.5 (≈ 6.72 µg/mL)	12.5 (≈ 6.72 µg/mL)
